This note sets out measurements from ChEMBL document CHEMBL1687803, “Elevated linezolid resistance in clinical cfr-positive Staphylococcus aureus isolates is associated with co-occurring mutations in ribosomal protein L3” (2010).

Holding throughout (format): functional
Experiment [1] deals with Staphylococcus aureus. In words: Antibacterial activity against laboratory-derived Staphylococcus aureus isolate 29213-3 harboring ribosomal protein L3 deltaPhe127-His146 mutant by broth microdilution method. The procedure, abridged:
(§1)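 MICs were measured by CLSI broth microdilution against the S. aureus ATCC 29213 parent or its isogenic L3 mutants. The mutants had been selected earlier in vitro with oxazolidinones. Oxazolidinones and comparator antibiotics were tested. L3 mutations use staphylococcal numbering.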

The subject of experiment [2] is Staphylococcus aureus. Description: Antibacterial activity against laboratory-derived Staphylococcus aureus isolate 29213-3 harboring ribosomal protein L3 deltaPhe127-His146 mutant and cfr-containing p42262 by broth microdilution method. Summed up: (§2)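 The S. aureus ATCC 29213 parent and its isogenic L3 mutants carried the cfr plasmid p42262, introduced by electroporation. The plasmid came from clinical strain 42262. MICs were then measured by CLSI broth microdilution against oxazolidinones and comparator antibiotics.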

Experiment [3] relates to Staphylococcus aureus. In words: Antibacterial activity against laboratory-derived Staphylococcus aureus isolate 29213-1 harboring ribosomal protein L3 Gly155Arg mutant and cfr-containing p42262 by broth microdilution method. Summed up:
as §2

For experiment [4], the system named is Staphylococcus aureus. In words: Antibacterial activity against clinical-derived Staphylococcus aureus isolate harboring ribosomal protein L3 deltaSer145/His146Tyr mutant by broth microdilution method. Summed up: (§3)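 MICs were measured by broth microdilution following CLSI guidelines against clinical cfr-positive S. aureus isolates. Oxazolidinones and comparator antibiotics were tested. Extra ribosomal mutations were identified by sequencing 23S rRNA domain V of all alleles and the rplC and rplD genes.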

Experiment [5] relates to Staphylococcus aureus. Description: Antibacterial activity against clinical-derived Staphylococcus aureus isolate 51312 harboring ribosomal protein L3 deltaMet169-Gly174 mutant by broth microdilution method. Summed up:
as §3

Experiment [6] relates to Staphylococcus aureus. In words: Antibacterial activity against laboratory-derived Staphylococcus aureus isolate 29213-1 harboring ribosomal protein L3 Gly155Arg mutant by broth microdilution method. Summed up: as §1
The subject of experiment [7] is Staphylococcus aureus. In words: Antibacterial activity against laboratory-derived Staphylococcus aureus ATCC 29213 harboring cfr-containing p42262 by broth microdilution method. Summed up:
as §2

The test system of experiment [8] is Staphylococcus aureus. Description: Antibacterial activity against laboratory-derived Staphylococcus aureus isolate 29213-2 harboring ribosomal protein L3 Gly155Arg/Met169Leu mutant and cfr-containing p42262 by broth microdilution method. Summed up: as §2
Experiment [9] concerns Staphylococcus aureus. In words: Antibacterial activity against laboratory-derived Staphylococcus aureus ATCC 29213 by broth microdilution method. The procedure, abridged: as §1
The test system of experiment [10] is Staphylococcus aureus. In words: Antibacterial activity against clinical-derived Staphylococcus aureus isolate 42262 by broth microdilution method. Summed up: as §3
The subject of experiment [11] is Staphylococcus aureus. Description: Antibacterial activity against laboratory-derived Staphylococcus aureus isolate 29213-2 harboring ribosomal protein L3 Gly155Arg/Met169Leu mutant by broth microdilution method. Summed up:
as §1

Experiment [12] concerns Staphylococcus aureus. Description: Antibacterial activity against cfr positive Staphylococcus aureus clinical isolate by broth microdilution method. The procedure, abridged: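 MICs against clinical cfr-positive S. aureus isolates (groups 1–3 plus an environmental strain), by CLSI broth microdilution. Non-isogenic ATCC 29213 served as a linezolid-susceptible control strain. Isolates were also characterised by sequencing 23S rRNA domain V (all alleles), rplC (L3) and rplD (L4).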

Experiment [13] relates to Staphylococcus aureus. Description: Antibacterial activity against laboratory-generated cfr-transformed Staphylococcus aureus by broth microdilution method. Summed up: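 Isogenic panel in the S. aureus ATCC 29213 background: wild-type parent and three laboratory-selected L3 mutants, each electroporated with cfr plasmid p42262 from clinical strain 42262. MICs were read by CLSI broth microdilution.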

SMILES strings stand for the structures. ≈ marks a conversion by molar mass, not a printed value.

With `C=C[C@]1(C)C[C@@H](OC(=O)CSCCN(CC)CC)[C@]2(C)[C@H](C)CC[C@]3(CCC(=O)[C@H]32)[C@@H](C)[C@@H]1O` [TIAMULIN], the MIC in experiment [1] was 4 µg/mL (≈ 8.1 µM); in experiment [2], above 64 µg/mL; in experiment [3] it was above 64 µg/mL; in experiment [4] it was above 64 µg/mL; in experiment [5] it was above 64 µg/mL; in [6], 8 µg/mL (≈ 16.2 µM). In addition, the MIC in experiment [7] was above 64 µg/mL; in experiment [8] it was above 64 µg/mL; in [9], 0.5 µg/mL (≈ 1.01 µM); in experiment [10] it was above 64 µg/mL; in experiment [11], 4 µg/mL (≈ 8.1 µM).

With `CC(=O)NC[C@H]1CN(c2ccc(N3CCOCC3)c(F)c2)C(=O)O1` [LINEZOLID], the MIC in experiment [1] turned out to be 8 µg/mL (≈ 23.7 µM); in experiment [12], 8 µg/mL (≈ 23.7 µM); in experiment [2] it was 64 µg/mL (≈ 190 µM); in experiment [3], 32 µg/mL (≈ 94.9 µM); in experiment [4], 32 µg/mL (≈ 94.9 µM); in experiment [5], 64 µg/mL (≈ 190 µM). Moreover, the MIC in experiment [7] was determined as 16 µg/mL (≈ 47.4 µM); in [8], 64 µg/mL (≈ 190 µM); in [10], 16 µg/mL (≈ 47.4 µM); in experiment [13] it was 8 µg/mL (≈ 23.7 µM); in experiment [11], 8 µg/mL (≈ 23.7 µM).

In the case of `CC(=O)NC[C@H]1CN(c2ccc(-c3ccc(CNCc4cnn[nH]4)cc3)c(F)c2)C(=O)O1` [RADEZOLID], the MIC was determined as 2 µg/mL (≈ 4.56 µM) in experiment [1]; 8 µg/mL (≈ 18.2 µM) in experiment [2]; 4 µg/mL (≈ 9.12 µM) in experiment [3]; 4 µg/mL (≈ 9.12 µM) in experiment [4]; 8 µg/mL (≈ 18.2 µM) in experiment [5]; 1 µg/mL (≈ 2.28 µM) in experiment [6]. The MIC in [7] is 2 µg/mL (≈ 4.56 µM); in experiment [8], 8 µg/mL (≈ 18.2 µM); in experiment [9], 1 µg/mL (≈ 2.28 µM); in [10], 4 µg/mL (≈ 9.12 µM); in experiment [11], 2 µg/mL (≈ 4.56 µM).

Regarding `Cn1nnc(-c2ccc(-c3ccc(N4C[C@H](CO)OC4=O)cc3F)cn2)n1` [TEDIZOLID], the MIC came to 2 µg/mL (≈ 5.4 µM) in [1]; 2 µg/mL (≈ 5.4 µM) in [2]; 1 µg/mL (≈ 2.7 µM) in [3]; 1 µg/mL (≈ 2.7 µM) in experiment [4]; 2 µg/mL (≈ 5.4 µM) in experiment [5]; 1 µg/mL (≈ 2.7 µM) in experiment [6]. For the same compound, the MIC was found to be 0.5 µg/mL (≈ 1.35 µM) in experiment [7]; 2 µg/mL (≈ 5.4 µM) in [8]; 0.5 µg/mL (≈ 1.35 µM) in experiment [9]; 0.5 µg/mL (≈ 1.35 µM) in experiment [10]; 2 µg/mL (≈ 5.4 µM) in experiment [11].

`O=C(N[C@H](CO)[C@H](O)c1ccc([N+](=O)[O-])cc1)C(Cl)Cl` [CHLORAMPHENICOL]: the MIC in experiment [1] was 8 µg/mL (≈ 24.8 µM); in [2], above 64 µg/mL; in experiment [3], above 64 µg/mL; in experiment [4] it was above 64 µg/mL; in experiment [5], above 64 µg/mL; in [6], 8 µg/mL (≈ 24.8 µM). In addition, the MIC in [7] is above 64 µg/mL; in experiment [8], above 64 µg/mL; in [9] it was 8 µg/mL (≈ 24.8 µM); in experiment [10] it was above 64 µg/mL; in [11], 8 µg/mL (≈ 24.8 µM).
